pIC50: −log10 of the molar value. Values after ≈ are worked out from the molar mass of the structure shown.
Experiments:
[1] = molecular target: Signal peptidase I (Escherichia coli K-12) (UniProt P00803); experiment: Inhibition of Escherichia coli type 1 signal peptidase lepB assessed as residual activity at 0.0195 uM preincubated for 10 mins followed by Dabcyl-VGGTATAYGAFSRPGLE-(EDANS)-OH substrate addition measured after 2 hrs by FRET based assay (reference value: 100%)
Outline: (§1)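 EcLepB (about 50 nM estimated) preincubated 10 min with compound. Reaction started with Dabcyl/EDANS FRET peptide at 8 µM final (Km 20 µM). Fluorescence followed continuously at 535 nm, 22 °C, for 2 h. Cleavage rates plotted against inhibitor concentration; IC50 from non-linear regression of sigmoidal dose-response curves.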

[2] = tested on: Pseudomonas aeruginosa; experiment: Antibacterial activity against Pseudomonas aeruginosa PAO1 after 16 to 20 hrs by broth microdilution method; format: functional
Outline: (§2)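 Broth microdilution in cation-adjusted Mueller-Hinton II per EUCAST/CLSI; two-fold compound series 64 down to 0.25 µg/mL final. Inoculum from fresh colonies (non-selective agar, 18-24 h, 35 ± 2 °C), adjusted to 0.5 McFarland, diluted to about 5 × 10^5 CFU/mL final. Static incubation 16-20 h at 35 ± 2 °C; MIC read visually as complete growth inhibition against medium-only wells.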

[3] = molecular target: Signal peptidase I (Escherichia coli K-12) (UniProt P00803); experiment: Inhibition of Escherichia coli type 1 signal peptidase lepB assessed as residual activity at 1.25 uM preincubated for 10 mins followed by Dabcyl-VGGTATAYGAFSRPGLE-(EDANS)-OH substrate addition measured after 2 hrs by FRET based assay (reference value: 100%); outline: as §1
[4] = molecular target: Signal peptidase I (Escherichia coli K-12) (UniProt P00803); experiment: Inhibition of Escherichia coli type 1 signal peptidase lepB assessed as residual activity at 0.0049 uM preincubated for 10 mins followed by Dabcyl-VGGTATAYGAFSRPGLE-(EDANS)-OH substrate addition measured after 2 hrs by FRET based assay (reference value: 100%); outline: as §1
[5] = molecular target: Signal peptidase I (Escherichia coli K-12) (UniProt P00803); experiment: Inhibition of Escherichia coli type 1 signal peptidase lepB assessed as residual activity at 10 uM preincubated for 10 mins followed by Dabcyl-VGGTATAYGAFSRPGLE-(EDANS)-OH substrate addition measured after 2 hrs by FRET based assay (reference value: 100%); outline: as §1
[6] = tested on: Escherichia coli; experiment: Antibacterial activity against tolC deficient Escherichia coli CH3130 after 16 to 20 hrs by broth microdilution method; format: functional; outline: as §2
[7] = molecular target: Signal peptidase I (Escherichia coli K-12) (UniProt P00803); experiment: Inhibition of Escherichia coli type 1 signal peptidase lepB assessed as residual activity at 0.625 uM preincubated for 10 mins followed by Dabcyl-VGGTATAYGAFSRPGLE-(EDANS)-OH substrate addition measured after 2 hrs by FRET based assay (reference value: 100%); outline: as §1
[8] = molecular target: Signal peptidase I (Escherichia coli K-12) (UniProt P00803); experiment: Inhibition of Escherichia coli type 1 signal peptidase lepB assessed as residual activity at 5 uM preincubated for 10 mins followed by Dabcyl-VGGTATAYGAFSRPGLE-(EDANS)-OH substrate addition measured after 2 hrs by FRET based assay (reference value: 100%); outline: as §1
[9] = tested on: Escherichia coli; experiment: Antibacterial activity against Escherichia coli D22 CGSG 5163 harboring Ips mutant after 16 to 20 hrs by broth microdilution method; format: functional
Outline: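 Broth microdilution in cation-adjusted Mueller-Hinton II broth, following EUCAST and CLSI guidelines. Two-fold series at final concentrations 64 down to 0.25 µg/mL, with medium-only and growth controls. Inoculum from fresh colonies (18-24 h, 35 °C ± 2 °C) adjusted to 0.5 McFarland, final ≈5 × 10^5 CFU/mL. Plates incubated unshaken 16-20 h at 35 °C ± 2 °C. MIC read visually as complete inhibition of growth.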

[10] = tested on: HepG2; experiment: Cytotoxicity against human HepG2 cells after 72 hrs by FMSA; format: cell-based; settings: HepG2, 72 h
Outline: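 HepG2 (ATCC) grown in EMEM with 10% FBS, pen/strep, 2 mM L-glutamine, used up to 20 passages. Seeded at 1000 cells/well, cultured overnight, then dosed acoustically from DMSO stocks. Eight two-fold dilutions in duplicate from top 64 or 32 µM; 72 h at 37 °C, 5% CO2. Fluorescein diacetate hydrolysis read at ex 485/em 530 nm; IC50 by non-linear regression.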

[11] = molecular target: Signal peptidase I (Escherichia coli K-12) (UniProt P00803); experiment: Inhibition of Escherichia coli type 1 signal peptidase lepB assessed as residual activity at 0.3125 uM preincubated for 10 mins followed by Dabcyl-VGGTATAYGAFSRPGLE-(EDANS)-OH substrate addition measured after 2 hrs by FRET based assay (reference value: 100%); outline: as §1
[12] = molecular target: Signal peptidase I (Escherichia coli K-12, UniProt P00803); experiment: Inhibition of Escherichia coli type 1 signal peptidase lepB preincubated for 10 mins followed by Dabcyl-VGGTATAYGAFSRPGLE-(EDANS)-OH substrate addition measured after 2 hrs by FRET based assay; outline: as §1
[13] = tested on: Staphylococcus aureus; experiment: Antibacterial activity against Staphylococcus aureus ATCC 29213 after 16 to 20 hrs by broth microdilution method; format: functional; outline: as §2
[14] = molecular target: Signal peptidase I (Escherichia coli K-12) (UniProt P00803); experiment: Inhibition of Escherichia coli type 1 signal peptidase lepB assessed as residual activity at 0.0098 uM preincubated for 10 mins followed by Dabcyl-VGGTATAYGAFSRPGLE-(EDANS)-OH substrate addition measured after 2 hrs by FRET based assay (reference value: 100%); outline: as §1
[15] = molecular target: Signal peptidase I (Escherichia coli K-12) (UniProt P00803); experiment: Inhibition of Escherichia coli type 1 signal peptidase lepB assessed as residual activity at 0.0006 uM preincubated for 10 mins followed by Dabcyl-VGGTATAYGAFSRPGLE-(EDANS)-OH substrate addition measured after 2 hrs by FRET based assay (reference value: 100%); outline: as §1
[16] = molecular target: Signal peptidase I (Escherichia coli K-12) (UniProt P00803); experiment: Inhibition of Escherichia coli type 1 signal peptidase lepB assessed as residual activity at 0.0391 uM preincubated for 10 mins followed by Dabcyl-VGGTATAYGAFSRPGLE-(EDANS)-OH substrate addition measured after 2 hrs by FRET based assay (reference value: 100%); outline: as §1
[17] = tested on: Pseudomonas aeruginosa; experiment: Antibacterial activity against efflux defective Pseudomonas aeruginosa PAO750 after 16 to 20 hrs by broth microdilution method; format: functional; outline: as §2
[18] = tested on: Escherichia coli; experiment: Antibacterial activity against Escherichia coli ATCC 25922 after 16 to 20 hrs by broth microdilution method; format: functional; outline: as §2
[19] = molecular target: Signal peptidase I (Escherichia coli K-12) (UniProt P00803); experiment: Inhibition of Escherichia coli type 1 signal peptidase lepB assessed as residual activity at 0.0781 uM preincubated for 10 mins followed by Dabcyl-VGGTATAYGAFSRPGLE-(EDANS)-OH substrate addition measured after 2 hrs by FRET based assay (reference value: 100%); outline: as §1
[20] = tested on: Acinetobacter baumannii; experiment: Antibacterial activity against Acinetobacter baumannii ATCC 19606 after 16 to 20 hrs by broth microdilution method; format: functional; settings: ATCC 19606 = CIP 70.34 = JCM 6841; outline: as §2
[21] = Hemolytic activity in human RBC at 100 uM after 45 mins by spectrophotometric method relative to control; format: ADME, cell-based, Erythrocyte; settings: red blood cells (erythrocytes), read-out: Activity
Outline: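 Heparinized human blood; red cells washed three times in Tyrode buffer pH 7.4. Compound at 100 µM final with 1% DMSO and 50% RBC, shaken (250 rpm) 45 min at 37 °C. Cells pelleted (1000 × g, 10 min); supernatant haemoglobin at 540 nm. Percent lysis relative to buffer-only and 2% Triton X-100 controls.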

[22] = molecular target: Signal peptidase I (Escherichia coli K-12) (UniProt P00803); experiment: Inhibition of Escherichia coli type 1 signal peptidase lepB assessed as residual activity at 0.0012 uM preincubated for 10 mins followed by Dabcyl-VGGTATAYGAFSRPGLE-(EDANS)-OH substrate addition measured after 2 hrs by FRET based assay (reference value: 100%); outline: as §1
[23] = tested on: Klebsiella pneumoniae; experiment: Antibacterial activity against Klebsiella pneumoniae ATCC 13883 after 16 to 20 hrs by broth microdilution method; format: functional; outline: as §2
[24] = molecular target: Signal peptidase I (Escherichia coli K-12) (UniProt P00803); experiment: Inhibition of Escherichia coli type 1 signal peptidase lepB assessed as residual activity at 0.1563 uM preincubated for 10 mins followed by Dabcyl-VGGTATAYGAFSRPGLE-(EDANS)-OH substrate addition measured after 2 hrs by FRET based assay (reference value: 100%); outline: as §1
[25] = molecular target: Signal peptidase I (Escherichia coli K-12) (UniProt P00803); experiment: Inhibition of Escherichia coli type 1 signal peptidase lepB assessed as residual activity at 0.0024 uM preincubated for 10 mins followed by Dabcyl-VGGTATAYGAFSRPGLE-(EDANS)-OH substrate addition measured after 2 hrs by FRET based assay (reference value: 100%); outline: as §1
[26] = molecular target: Signal peptidase I (Escherichia coli K-12) (UniProt P00803); experiment: Inhibition of Escherichia coli type 1 signal peptidase lepB assessed as residual activity at 2.5 uM preincubated for 10 mins followed by Dabcyl-VGGTATAYGAFSRPGLE-(EDANS)-OH substrate addition measured after 2 hrs by FRET based assay (reference value: 100%); outline: as §1

Chain of Signal peptidase I (Escherichia coli K-12) (P00803 whole entry): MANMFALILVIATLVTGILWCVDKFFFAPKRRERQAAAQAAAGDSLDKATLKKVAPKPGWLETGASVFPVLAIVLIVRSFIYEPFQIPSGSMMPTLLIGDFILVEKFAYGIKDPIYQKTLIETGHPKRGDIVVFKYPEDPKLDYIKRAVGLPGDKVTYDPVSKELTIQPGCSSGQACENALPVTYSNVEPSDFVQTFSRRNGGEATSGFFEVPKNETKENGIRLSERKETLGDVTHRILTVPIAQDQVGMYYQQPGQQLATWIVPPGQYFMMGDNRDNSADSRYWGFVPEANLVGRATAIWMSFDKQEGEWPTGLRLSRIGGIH
Chain of Signal peptidase I (P00803 whole entry): as above

SMILES | Activity [1] [%] | MIC [2] [µg/mL] | Activity [3] [%] | Activity [4] [%] | Activity [5] [%] | MIC [6] [µg/mL] | Activity [7] [%] | Activity [8] [%] | MIC [9] [µg/mL] | pIC50 [10] | Activity [11] [%] | pIC50 [12] | MIC [13] [µg/mL] | Activity [14] [%] | Activity [15] [%] | Activity [16] [%] | MIC [17] [µg/mL] | MIC [18] [µg/mL] | Activity [19] [%] | MIC [20] [µg/mL] | further results
CCCCCCc1ccc(-c2ccc(C(=O)N[C@@H](CCCN)C(=O)N[C@H](C(=O)N[C@@H](C)C(=O)N[C@H]3Cc4cn(nn4)CCCN4C[C@@H]5OB(O[C@@H]5C4)[C@H](C)NC3=O)[C@@H](C)O)cc2)cc1 | 68.6 | > 64 | 32.8 | 80.9 | 5.6 | 8 (≈ 9.04 µM) | 35.3 | 14.9 | 8 (≈ 9.04 µM) | 5.40 | 43 | 6.98 | 32 (≈ 36.2 µM) | 76.7 | 89.5 | 47.9 | 64 (≈ 72.3 µM) | 32 (≈ 36.2 µM) | 42.8 | 16 (≈ 18.1 µM) | hemolysis at 0.75 h, 100 µM [21]: 17.4%; Activity [22]: 85.6%; MIC [23]: 32 µg/mL (≈ 36.2 µM); Activity [24]: 47.3%; Activity [25]: 86.2%; Activity [26]: 28.1%
CCCCCCc1ccc(-c2ccc(C(=O)N[C@@H](Cc3cnc[nH]3)C(=O)N[C@H](C(=O)N[C@@H](C)C(=O)N[C@H]3Cc4cn(nn4)CCCN4C[C@@H]5OB(O[C@@H]5C4)[C@H](C)NC3=O)[C@@H](C)O)cc2)cc1 | 81 | > 64 | 34.1 | 90.8 | 20.8 | > 64 | 34.2 | 25 | 64 (≈ 70.5 µM) | 5.27 | 39.7 | 6.97 | > 64 | 91.4 | 94.5 | 76.7 | > 64 | > 64 | 66.2 | > 64 | hemolysis at 0.75 h, 100 µM [21]: 4.1%; Activity [22]: 94%; MIC [23]: > 64 µg/mL; Activity [24]: 52%; Activity [25]: 94.7%; Activity [26]: 27.8%

Source: ChEMBL document CHEMBL4270642, “Boronic ester-linked macrocyclic lipopeptides as serine protease inhibitors targeting Escherichia coli type I signal peptidase” (Eur J Med Chem, 2018)
